Measurements as given in ChEMBL document CHEMBL5712918, “Targeting methyltransferase PRMT5 retards the carcinogenesis and metastasis of HNSCC via epigenetically inhibiting Twist1 transcription” (Neoplasia, 2020).
Active and inactive are the calls of the source. The calls are words filed in the database; no cut-off is given here.

Key:
[1] = target: Protein arginine N-methyltransferase 5 (Homo sapiens) (UniProt O14744); experiment: Inhibition of PRMT5 in human HSC-6 cells assessed as reduction in Twist1 protein expression at 10 uM incubated for 4 days by western blot analysis; format: cell-based; settings: time 4.0 day
Sequence of Protein arginine N-methyltransferase 5 (Homo sapiens) (O14744 whole entry): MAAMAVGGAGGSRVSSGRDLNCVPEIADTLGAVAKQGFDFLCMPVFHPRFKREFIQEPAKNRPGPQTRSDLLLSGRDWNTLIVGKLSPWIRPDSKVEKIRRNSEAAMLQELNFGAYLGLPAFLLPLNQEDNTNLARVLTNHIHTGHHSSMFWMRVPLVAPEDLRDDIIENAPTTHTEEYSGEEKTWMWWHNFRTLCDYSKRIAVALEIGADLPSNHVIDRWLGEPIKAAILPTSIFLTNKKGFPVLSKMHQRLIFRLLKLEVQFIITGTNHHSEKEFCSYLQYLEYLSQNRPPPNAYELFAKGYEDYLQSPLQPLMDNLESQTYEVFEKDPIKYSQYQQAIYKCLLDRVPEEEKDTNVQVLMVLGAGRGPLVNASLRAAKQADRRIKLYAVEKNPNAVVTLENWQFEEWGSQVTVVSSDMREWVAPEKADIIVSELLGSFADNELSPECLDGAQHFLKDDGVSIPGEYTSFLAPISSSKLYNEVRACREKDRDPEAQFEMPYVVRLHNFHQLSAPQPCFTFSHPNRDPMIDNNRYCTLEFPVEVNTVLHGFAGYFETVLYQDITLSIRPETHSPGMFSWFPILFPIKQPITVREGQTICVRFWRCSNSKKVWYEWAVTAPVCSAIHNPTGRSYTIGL
Method in brief: (§1)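 HSC6 or SCC25 cells treated with 10 μM for 4 days. E-cadherin, N-cadherin and Twist1 proteins detected by immunoblot.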

Rattus norvegicus = experiment: Antitumor activity against 4-Nitroquinoline-1-Oxide induced cancer Sprague-Dawley rat carcinogenic model assessed as reduction in number of Twist1 positive cells at 30 mg/kg, iv administered on week 12 and measured on week 22 by IHC assay; format: functional, organism-based; settings: time 10.0 weeks
Method in brief: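 4NQO-induced SD rat tongue lesions (0.002% 4NQO in drinking water for 12 weeks; tail-vein 30 mg/kg from week 12; killed at week 22). IHC with Twist1 antibody 1:250. Percentage of positive cells from 5 random fields per sample. Groups n = 11/6, mean ± SD, Student's t test.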

HSC-6 [2] = experiment: Antitumor activity against human HSC-6 cells xenografted in BALB/c nude mouse model of orthotopic tumor assessed as reduction in tumor volume in tongue at 30 mg/kg by H and E staining based assay; format: functional, organism-based
Method in brief: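 Orthotopic tongue xenograft: 5 × 10^5 HSC6 cells submucosally in 4-week-old BALB/c nude mice, control or 30 mg/kg (n = 12 each). Tumour volume quantified on HE-stained longitudinal tongue sections. Student's t test.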

[3] = target: Protein arginine N-methyltransferase 5 (Homo sapiens) (UniProt O14744); experiment: Inhibition of PRMT5 in human SCC-25 cells assessed as reduction in H3R2me2 protein expression at 10 uM incubated for 4 days by western blot analysis; format: cell-based; settings: time 4.0 day
SCC-25 [4] = experiment: Antiproliferative activity against human SCC-25 cells assessed as reduction in colony formation at 0.5 to 5 uM after 10 to 14 days […]; format: functional, cell-based; settings: dose 0.5-5 µM, time 10-14 day
Method in brief: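 Colony formation: cells dispersed to single cells and seeded at 500 cells/well in 6-well plates. Grown 10–14 days until macroscopic clones appeared, then formaldehyde-fixed and crystal violet-stained. Clone formation rate from clones counted by eye.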

[5] = target: Protein arginine N-methyltransferase 5 (Homo sapiens) (UniProt O14744); experiment: Inhibition of PRMT5 in human SCC-25 cells assessed as reduction in Twist1 protein expression at 10 uM incubated for 4 days by western blot analysis; format: cell-based; settings: time 4.0 day; method in brief: as §1
[6] = target: Protein arginine N-methyltransferase 5 (Homo sapiens) (UniProt O14744); experiment: Inhibition of PRMT5 in human SCC-25 cells assessed as reduction in H3R8me2 protein expression at 10 uM incubated for 4 days by western blot analysis; format: cell-based; settings: time 4.0 day
[7] = target: Protein arginine N-methyltransferase 5 (Homo sapiens) (UniProt O14744); experiment: Inhibition of PRMT5 in human SCC-25 cells assessed as reduction in H3R2me2 enrichment in Twist1 promoter region at 10 uM incubated for 4 days by Chip-qPCR analysis; format: cell-based; settings: time 4.0 day
Method in brief: (§2)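 ChIP-qPCR at the Twist1 promoter after 4 days at 10 μM in HSC6 or SCC25 cells. Antibody ratios: H3R2me2s 1:100, H4R3me2s 1:100, WDR5 1:50, Set1 1:50; ChIP assay kit protocol. Mean ± SD of three independent experiments, Student's t test.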

[8] = Toxicity in BALB/c nude mouse xenografted with human HSC6 cells assessed as effect on liver morphology at 15 to 30 mg/kg; format: organism-based; settings: in vivo, dose 15-30 mg/kg
Method in brief: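 Subcutaneous xenograft in 4-week-old BALB/c nude mice given 6 × 10^7 HSC6 cells into the back. Groups were control, 15 mg/kg and 30 mg/kg. Body weight was monitored and major organs were examined for toxicity.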

SCC-25 [9] = experiment: Antiproliferative activity against human SCC-25 cells assessed as reduction in cell vaibility at 1 to 10 uM by CCK-8 assay; format: functional, cell-based; settings: dose 1-10 µM
Method in brief: (§3)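 Proliferation of HSC6 and SCC25 cells read by CCK-8 conversion. Mean ± SD of three independent experiments, Student's t test.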

SCC-25 [10] = experiment: Antimigratory activity against human SCC-25 cells assessed as reduction in cell invasion after 48 hrs incubated for 48 hrs by transwell assay; format: functional, cell-based
HSC-6 [11] = experiment: Antiproliferative activity against human HSC-6 cells assessed as reduction in cell vaibility at 1 to 10 uM by CCK-8 assay; format: functional, cell-based; settings: dose 1-10 µM; method in brief: as §3
[12] = test system: Squamous carcinoma cell line; experiment: Antitumor activity against human squamous carcinoma cells in BALB/c nude PDX xenograft mouse assessed as reduction in Ki67-positive cells at 30 mg/kg by IHC analysis; format: functional, organism-based
Method in brief: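 PDX: tongue squamous carcinoma tissue minced into 1∼2 mm3 pieces and passaged in BALB/c nude mice. P2 tissue implanted subcutaneously into 4-week-old mice, randomised at 50 mm3 tumour size to control or 30 mg/kg (n = 6 each). Volume change followed, and Ki-67 IHC quantified. Mean ± SD, Student's t test.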

HSC-6 [13] = experiment: Antitumor activity against human HSC-6 cells xenografted in BALB/c nude mouse model of orthotopic tumor assessed as reduction in lymphnode metastasis at 30 mg/kg by immunohistochemistry analysis; format: functional, organism-based
Method in brief: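 Orthotopic model: 5 × 10^5 HSC6 cells injected submucosally into the tongue of 4-week-old BALB/c nude mice, vehicle or 30 mg/kg (n = 12 each). Cervical lymph node metastasis detected by IHC with pan-cytokeratin antibody 1:400. Metastasis rates compared by Fisher's exact test.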

HSC-6 [14] = experiment: Antitumor activity against human HSC-6 cells xenografted in BALB/c nude mouse assessed as reduction in number of Twist1 positive cells at 30 mg/kg by IHC staining; format: functional, organism-based
Method in brief: (§4)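 HSC6 subcutaneous xenograft: 6 × 10^7 cells into the back of 4-week-old BALB/c nude mice, dosed at 15 or 30 mg/kg. IHC with Ki67 1:400 or Twist1 1:250. Percent positive cells from 5 random fields per sample. Student's t test; Twist1 groups n = 6/6.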

[15] = target: Protein arginine N-methyltransferase 5 (Homo sapiens) (UniProt O14744); experiment: Inhibition of PRMT5 in human SCC-25 cells assessed as reduction in Twist1 mRNA expression at 10 uM incubated for 4 days by RT-qPCR analysis; format: cell-based; settings: time 4.0 day
Method in brief: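 HSC6 or SCC25 cells exposed to 10 μM for 4 days. Twist1 mRNA measured by quantitative RT-PCR. Mean ± SD of three independent experiments, Student's t test.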

HSC-6 [16] = experiment: Antitumor activity against human HSC-6 cells xenografted in BALB/c nude mouse assessed as reduction in Ki67-positive tumor cell at 15 to 30 mg/kg by immunohistochemistry analysis; format: functional, organism-based; settings: dose 15-30 mg/kg; method in brief: as §4
[17] = target: Protein arginine N-methyltransferase 5 (Homo sapiens) (UniProt O14744); experiment: Inhibition of PRMT5 in human SCC-25 cells over expressing Twist1 assessed as decrease in E-cadherin protein level at 10 uM incubated for 4 days by immunoblot analysis; format: cell-based; settings: time 4.0 day
Method in brief: (§5)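 SCC25 cells stably overexpressing Flag-tagged Twist1 were treated with or without 10 μM inhibitor for 4 days, then immunoblotted for Twist1, N-cadherin and E-cadherin.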

[18] = target: Protein arginine N-methyltransferase 5 (Homo sapiens) (UniProt O14744); experiment: Inhibition of PRMT5 in human SCC-25 cells over expressing Twist1 assessed as increase in N-cadherin protein level at 10 uM incubated for 4 days by immunoblot analysis; format: cell-based; settings: time 4.0 day; method in brief: as §5
[19] = target: Protein arginine N-methyltransferase 5 (Homo sapiens) (UniProt O14744); experiment: Inhibition of PRMT5 in human HSC-6 cells assessed as reduction in H3R2me2 protein expression at 10 uM incubated for 4 days by western blot analysis; format: cell-based; settings: time 4.0 day
[20] = target: Protein arginine N-methyltransferase 5 (Homo sapiens) (UniProt O14744); experiment: Inhibition of PRMT5 in human HSC-6 cells assessed as reduction in H4R3me2 protein expression at 10 uM incubated for 4 days by western blot analysis; format: cell-based; settings: time 4.0 day
[21] = target: Protein arginine N-methyltransferase 5 (Homo sapiens) (UniProt O14744); experiment: Inhibition of PRMT5 in human HSC-6 cells assessed as reduction in WDR5 occupancy in Twist1 promoter region at 10 uM incubated for 4 days by Chip-qPCR analysis; format: cell-based; settings: time 4.0 day; method in brief: as §2

inhibition [1]: Active
inhibition [3]: Active
inhibition [5]: Active
inhibition [6]: Active
inhibition [7]: Active
inhibition [15]: Active
inhibition [17]: inactive
inhibition [18]: inactive
inhibition [19]: Active
inhibition [20]: Active
inhibition [21]: Active
Structure (SMILES): O=C(NC[C@H](O)CN1CCc2ccccc2C1)c1cc(NC2COC2)ncn1
Activity (Rattus norvegicus): Active
Activity (HSC-6 [2]): Active
Activity (SCC-25 [4]): Active
Activity [8]: Non-Toxic
Activity (SCC-25 [9]): Active
Activity (SCC-25 [10]): Active
Activity (HSC-6 [11]): Active
Activity [12]: Active
Activity (HSC-6 [13]): Active
Activity (HSC-6 [14]): Active
Activity (HSC-6 [16]): Active
